Screening results: PubChem, several laboratories
Compounds with a hit are over-represented: about 1.2% of the library has one in this group of screens.
Runt-SMMHC FRET = inhibitors of RUNX1 Runt–CBFb-SMMHC binding, primary screen, biochemical, FRET, Cerulean-Runt, Venus-CBFb-SMMHC, uHTS; Cerulean-Runt/Venus-CBFb-SMMHC FRET ratio 530/480, 1 h; inhibition, % at 20 µM; 220,000 tested, 0.74% active; AID 1434, 2008;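 active = mean inhibition across duplicate retests at 20 µM reaching about 50%, limit read from the data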;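 also: inhibitors lower the FRET ratio by blocking Runt binding to CBFb-SMMHC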
Target sequence (Q01196 whole entry, looked up): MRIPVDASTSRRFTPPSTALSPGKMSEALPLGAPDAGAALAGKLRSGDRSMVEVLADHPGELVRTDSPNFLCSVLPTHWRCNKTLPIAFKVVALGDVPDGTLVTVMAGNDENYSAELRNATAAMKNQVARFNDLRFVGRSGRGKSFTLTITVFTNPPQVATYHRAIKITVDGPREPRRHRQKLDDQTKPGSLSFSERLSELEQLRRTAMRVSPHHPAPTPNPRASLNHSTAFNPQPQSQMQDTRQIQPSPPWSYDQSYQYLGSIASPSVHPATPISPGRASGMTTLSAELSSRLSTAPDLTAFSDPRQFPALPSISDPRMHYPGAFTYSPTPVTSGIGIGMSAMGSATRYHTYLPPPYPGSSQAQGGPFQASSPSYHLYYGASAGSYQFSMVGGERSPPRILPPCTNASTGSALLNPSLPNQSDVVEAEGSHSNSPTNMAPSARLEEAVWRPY
Target sequence (Q13951 whole entry, looked up): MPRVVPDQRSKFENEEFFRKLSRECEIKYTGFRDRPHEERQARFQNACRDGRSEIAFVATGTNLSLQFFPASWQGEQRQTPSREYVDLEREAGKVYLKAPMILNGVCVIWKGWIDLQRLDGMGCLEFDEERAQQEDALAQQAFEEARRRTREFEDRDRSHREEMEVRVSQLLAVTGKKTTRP
RanGTP-Imp inh = inhibitors of RanGTP-importin-beta interaction, primary screen, biochemical, FRET, CFP-Ran, YFP-importin-beta, homogeneous; cell-free CFP-Ran/YFP-importin-beta FRET ratio; AID 2216, 2009; 300,000 tested, 1.1% active; inhibition, % (concentration not given with the values); Ran GTPase (GTP-bound) - importin-beta complex;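 active = more than half of the replicate wells show a fall in the fluorescence ratio signal beyond about 16%, limit read from the data, passing the limit was not always enough; inconclusive = exactly half of the replicate wells pass the set limit; inactive = fewer than half of replicates pass the limit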
CaV13 ICDI inh = Primary screen for inhibitors of IQ motif and Ca2+-dependent inactivation inhibitor domain binding in CACNA1D, Förster resonance energy transfer in living cells, …; 340,000 tested, 0.098% active; inhibition, % at 12.3 µM; HEK cells, CFP/YFP FRET ICDI-IQ, plate reader, 10 min; percent FRET-ratio fall versus neutral wells; AID 743397;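 active = mean replicate inhibition of at least 30% and at least 1% of replicates passing that level; inconclusive = only one of the two criteria is met; inactive = neither criterion is met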
Runt-CBFb FRET = inhibitors of RUNX1 Runt–CBFb binding, primary screen, biochemical, FRET, Cerulean-Runt, Venus-CBFb, uHTS. Runt-related transcription factor 1 (Homo sapiens) + Core-binding factor subunit beta …. Cerulean-Runt/Venus-CBFb FRET ratio 530/480, 1 h. inhibition, % at 20 µM. 220,000 tested, 0.46% active;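 active = inhibition over about 50% at 20 µM in the single-dose screen, limit read from the data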
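Doses: 20 µM compound in 1% DMSO | Material: Cerulean-labeled Runt domain protein | Amount: Each fluorescent fusion protein 100 nM | Schedule: Two 1 h room-temperature incubations shielded from light | Measured by: FRET fluorescence | Evaluation: Loss of energy transfer signal | Controls: Unlabeled CBFb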
Numbers stand for hits; - = inactive; ? = inconclusive; . = not tested or not shown.

SMILES	Runt-SMMHC FRET	RanGTP-Imp inh	CaV13 ICDI inh	Runt-CBFb FRET
CCOC(=O)CCc1c(C)c2ccc(O)cc2oc1=O	91	-	-	-
Cc1[nH]nc2c1C(c1ccc(O)cc1)C1=C(CC(C)(C)CC1=O)N2 (centres undefined)	-	-	-	-
O=C(CNCCCO)Nc1cc(C(F)(F)F)cc(NC(=O)CNCCCO)c1Cl	-	-	.	-
COc1cc(C(=O)NCCNc2nc3ccc(C)cc3cc2C#N)cc(OC)c1OC	.	81.2	-	.
CCOC(=O)C1=C(C)NC2=C(C(=O)CCC2)C1c1cccs1 (centres undefined)	-	-	-	-
CCCc1cc(N2CCN(C(=O)c3ccco3)CC2)n2c(nc3ccccc32)c1C#N	64.9	30.9	-	-
C=CCNC(=O)/C(C#N)=C/c1c(N2CCCCCC2)nc2ccccn2c1=O	.	-	-	.
Cc1ccc2nc(NCc3ccccc3)c(C#N)cc2c1	-	38.2	-	-
CC1CCCC(NC(=O)C2CCN(S(=O)(=O)c3cnc[nH]3)CC2)C1C (centres undefined)	.	-	-	.
O=C(Nc1ccc(-c2ccco2)cc1)C1CCCN(Cc2ccco2)C1 (centres undefined)	.	.	37.2	.
COc1cc(-c2nc3cnccn3c2Nc2c(C)cccc2C)ccc1O	-	52	.	-
CCN(C(=O)c1cc2c(=O)n3ccccc3nc2n1CCCOC)C1CCCCC1	.	-	-	.
CC(C)CNc1ncnc2c1ncn2[C@H]1CN(Cc2cccs2)C[C@@H](CO)O1	.	.	-	.
CC1CCCC(C)N1C(=O)Cn1cnc2cc([N+](=O)[O-])ccc2c1=O (centres undefined)	-	?	-	-
Cc1cccc(COC(=O)CCCNC(=O)c2ccc(Cl)cc2)c1	.	.	-	.
CN(C)c1nc(N2CCOCC2)nc(N(c2ccccc2)c2ccccc2)n1	-	-	-	-
Cc1ccc(S(=O)(=O)N2CCN(C(=O)COC(=O)c3ccc(Cl)nc3)CC2)c(C)c1	.	.	-	.
Cc1ncc(CO)c(/C=N/NC(=O)c2cc(Br)ccc2O)c1O	-	-	-	-
O=C(OCc1ccc(Br)cc1)c1cccc(S(=O)(=O)N2CCCC2)c1	.	?	-	.
COCCCn1c(C(=O)Nc2ccc3c(c2)OCO3)cc2c(=O)n3cccc(C)c3nc21	.	.	-	.
CN1CCc2c(sc3c2C(=O)NC(/C=C/c2ccco2)N3)C1 (centres undefined)	.	77.7	-	.
CCN(CC)C(=O)Cn1cc(C(=O)C(=O)N2CCc3ccccc32)c2ccccc21	-	-	-	-
CC1=C2C3OC(=O)C(C)[C@@H]3CC[C@](C)(O)C2C2C3C4C5(C12)[C@H]1OC(=O)[C@@H](C)C1CC[C@]4(C)O[C@]5(C)[C@@H]3O (some centres undefined)	-	-	-	-
Cc1ccc(S(=O)(=O)NC(=O)c2cc(C)n(CCCN3CCOCC3)c2C)cc1	-	60.0	.	-
CC1CCCCC1NC(=O)c1cccc(S(=O)(=O)N2CCN(Cc3ccccc3)CC2)c1 (centres undefined)	.	-	-	.
SMILES	Runt-SMMHC FRET	RanGTP-Imp inh	CaV13 ICDI inh	Runt-CBFb FRET
N#C/C(=C\c1ccc(-c2ccc(C(=O)O)cc2)o1)C(=O)Nc1ccc(F)cc1	.	-	-	.
FC(F)(F)c1cccc(NC(=S)N2CCN(c3cccc(C(F)(F)F)c3)CC2)c1	-	-	-	-
C=C(C)CSc1cc(C)c(C#N)c2nc3ccccc3n12	-	56.0	-	-
c1ccc(-c2ccc(-c3nccc4ccccc34)[nH]2)cc1	60.7	.	.	-
CCN(CC)CCCNc1cc(C(F)(F)F)c(C#N)c2nc3ccccc3n12	.	117.1	-	.
CCOc1ccc(-c2csc(NC(=O)CSC3=NC(=O)CN3C(C)=O)n2)c2ccccc12	-	?	-	-
Cc1ccc(C2=N/C(=C\N(C)C)C(=O)O2)cc1	-	16.9	-	-
O=C(O)c1c[nH]c2nccnc12	.	.	-	.
COCCCn1c(=O)/c(=C\c2ccc(OC(F)F)c(OC)c2)s/c1=C(/C#N)C(N)=O	81.1	-	-	-
COc1ccc(C#Cc2ccc3c(=O)c4ccccc4n(C)c3c2)cc1	.	87.9	.	.
COc1ccc(CCn2c(=N)c(S(=O)(=O)c3ccccc3)cc3c(=O)n4ccccc4nc32)cc1	.	-	-	.
CC(C)CN1C(=O)c2ccccc2C1c1nnnn1-c1ccc2c(c1)OCCO2 (centres undefined)	.	.	-	.
O=C(Nc1nccs1)c1ccccc1N=Cc1ccccc1	58.3	-	-	-
COc1ccccc1Nc1nc2ccc(C)cc2cc1C#N	-	-	-	-
COc1c2ccoc2c(OC[C@@H](O)C(C)(C)O)c2oc(=O)ccc12	-	-	-	-
CCn1nc(NC(=O)CC(C)C)c2cc3cccc(C)c3nc21	.	?	-	.
Cc1oc2cc3oc(=O)c(CCC(=O)NC4CC4)c(C)c3cc2c1C	.	-	.	.
COc1cc2nc3c4ccccc4n(CC#N)c3nc2cc1OC	51.4	-	-	-
CCOC(=O)c1cnc(SCC(=O)NNC(=O)c2ccco2)nc1N	.	?	-	.
CCN(CC)c1ccc2c(c1)oc(=O)c1c(Cl)cc(=O)oc12	62	67	.	-
O=c1c2ccccc2c(C=Nc2ccccc2O)c(O)n1-c1nccs1	-	41.1	-	-
CCOC(=O)/C(O)=C(\C#N)c1nc2ccccc2[nH]1	73.8	-	-	-
CCOC(=O)C1(CCc2ccccc2)CCN(Cc2ccc(C(=O)OC)cc2)CC1	.	-	-	.
CCOC(=O)CNc1c(-c2ccc(Cl)cc2)nc2cnccn12	-	33	-	-
CC(=O)[C@@H]1[C@@H](C(=O)c2ccccc2)[C@]2(C(=O)Nc3ccccc32)[C@H]2C=Cc3cc(F)ccc3N12	-	-	-	-
Cc1cccc2sc(NNC(=O)c3ccc(S(=O)(=O)N4CCCC(C)C4)cc3)nc12 (centres undefined)	-	-	42.7	-
COc1ccc2nc(NCCCNC(=O)c3cc(OC)c(OC)c(OC)c3)c(C#N)cc2c1	-	125.7	-	56.8
O=c1oc2ccc3ccccc3c2cc1-c1nc2ccccc2o1	.	126.0	.	.
CCN1CCS/C1=C\C=C\C1=[N+](CC)CCS1	.	-	84	128
Cc1c(C#N)c(NC(=O)CCl)n(Cc2ccc(F)cc2)c1C	-	-	-	-
